Here are results for twelve compounds from article PMC4593509 (Medicinal chemistry research : an international journal for …, 2015).

One data set has as its system NCI-H460. In words: MTT assay, cell viability after 72 h. The class given is cell-based, human. The following applies: read-out: IC50 (at day 3). The essentials: (§1)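 Cells were kept in RPMI-1640 with 10% FBS at 37 °C and 5% CO₂, grown to confluency, seeded at 5,000–7,000 per well, and incubated 24 h. Medium was replaced with medium holding test compound, diluted from a 1% DMSO/water suspension, in six replicates each in triplicate. After 72 h, MTT in PBS was added for 4 h. Medium was then removed, formazan dissolved in DMSO, and OD read at 540 nm.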

In a further data set the test system is HCC827. Kind of data set: MTT assay, cell viability after 72 h. The class given is cell-based, human. The following applies: read-out: IC50 (at day 3). The method, boiled down: as §1
Another data set deals with NCI-H1975. Kind of data set: MTT assay, cell viability after 72 h. It is filed as cell-based, human. Particulars: read-out: IC50 (at day 3). The essentials:
as §1

The nature of data set [1]: Water solubility from a filtered saturated solution, by weight. The class given is physicochemical. Particulars: for solubility: thermodynamic from solid.
For data set [2], the system named is NSCLC cell lines NCI-H460, NCI-H1975, and HCC827. Kind of data set: MTT assay, values stated for the whole panel of NSCLC cell lines. The class given is cell-based, human. The following applies: NCI-H460, NCI-H1975, HCC827; result in words. The method, boiled down: as §1
Another data set relates to NCI-H460 cell line. In words: Annexin V. It is filed as cell-based, human. The following applies: H460 cells, treatment 6 h; IC23 and cisplatin at 40 μM. The essentials: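 NCI-H460 cells were seeded at 1×10^5 per well and left to adhere overnight. Test compound or cisplatin (40 µM) was diluted into medium from a 1% DMSO/water solution, and untreated controls got fresh medium, with 2 wells per treatment. After exposure, cells were washed twice in cold PBS and stained with FITC-Annexin V and PI in 1× binding buffer for 15 min at room temperature in the dark. Imaging used fluorescence microscopy at 10× and 20×.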

Data set [3] relates to PARP and caspase-3 in NCI-H460 cells. Kind of data set: Western blotting of apoptotic proteins caspase-3 and PARP. It is filed as cell-based, human. The following applies: H460 cells, 5 μM, 36 h. The method, boiled down: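 Confluent NCI-H460 cells, seeded at 1×10^5 per well in RPMI-1640 with 10% FBS and 1% pen-strep, were serum-starved 24 h, then treated. Cells were lysed in ice-cold Tris pH 7.5/Triton X-100 buffer with protease/phosphatase inhibitors. Equal lysate amounts were run on 4–12% SDS-PAGE and moved to PVDF, then probed with PARP, caspase-3 and GAPDH antibodies (1:1,000, 4 °C overnight) and HRP anti-rabbit (1:5,000). Detection was by ECL, with GAPDH reprobe for normalization and cisplatin lysates as control.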

Each structure is given as a SMILES string. In brackets after ≈: the same amount, converted by molar mass. Like-named read-outs stand apart in the source and are kept apart here.

Take `c1ccc2cc(Cn3c[n+](Cc4ccc5ccccc5c4)c4ccccc43)ccc2c1` [Compound 13, 1,3-bis(naphthalen-2-ylmethyl)benzimidazolium bromide]: the IC50 with NCI-H460 (Homo sapiens, NCI-H460, 72 h) worked out at 3 µM; in the data set on HCC827 (Homo sapiens, HCC827, 72 h), 5 µM; in the data set on NCI-H1975 (Homo sapiens, NCI-H1975, 72 h) it was 4 µM.
Turning to `Cn1c(=O)c2c(ncn2Cc2ccc3ccccc3c2)n(C)c1=O` [Compound 14, 1,3-dimethyl-7-(naphthalen-2-ylmethyl)xanthine], the IC50 with NCI-H460 (Homo sapiens, NCI-H460, 72 h) turned out to be 8 µM; with HCC827 (Homo sapiens, HCC827, 72 h), 28 µM; with NCI-H1975 (Homo sapiens, NCI-H1975, 72 h) it was 12 µM. The same compound came in with a solubility in data set [1] (water) of 800 µg/mL (≈ 2500 µM).
As to `Cn1c(=O)c2c(n(C)c[n+]2Cc2ccc3ccccc3c2)n(C)c1=O.[I-]` [Compound 15, 1,3,9-trimethyl-7-(naphthalen-2-ylmethyl)xanthinium iodide], the IC50 with NCI-H460 (NCI-H460, 72 h exposure, MTT) is greater than 30 µM; in the data set on HCC827 (HCC827, 72 h exposure, MTT), greater than 30 µM; in the data set on NCI-H1975 (NCI-H1975, 72 h exposure, MTT), greater than 30 µM. In addition, in data set [2], the “anti-tumor activity against the three cell lines” value was “no observable anti-tumor activity”. The same compound gave an H2O solubility in data set [1] (water, saturated solution stirred for several hours, filtered) of 2600 µg/mL.
On to `Clc1ncn(CCc2cccc3ccccc23)c1Cl` [Compound 16, 4,5-dichloro-1-(2-(naphthalen-1-yl)ethyl)-imidazole], for which the IC50 with NCI-H460 (NCI-H460, 72 h exposure, MTT) was greater than 30 µM; in the data set with HCC827 (HCC827, 72 h exposure, MTT), greater than 30 µM; in the data set with NCI-H1975 (NCI-H1975, 72 h exposure, MTT) it was greater than 30 µM.
`Clc1c(Cl)[n+](CCc2cccc3ccccc23)cn1CCc1cccc2ccccc12.[Br-]` [Compound 17, 4,5-dichloro-1,3-bis(2-(naphthalen-1-yl)ethyl)-imidazolium bromide]: the IC50 is 8 µM in the data set on NCI-H460 (Homo sapiens, NCI-H460, 72 h); 11 µM with HCC827 (Homo sapiens, HCC827, 72 h); 8 µM in the data set on NCI-H1975 (Homo sapiens, NCI-H1975, 72 h). For the same compound, the solubility in data set [1] (water) was found to be 400 µg/mL.
Turning to `Clc1c(Cl)[n+](Cc2ccc3ccccc3c2)cn1CCc1cccc2ccccc12.[Br-]` [Compound 18, 4,5-dichloro-1-(2-(naphthalen-1-yl)ethyl)-3-(naphthalen-2-ylmethyl)-imidazolium bromide], the IC50 came out at 5 µM with NCI-H460 (Homo sapiens, NCI-H460, 72 h); 7 µM in the data set on HCC827 (Homo sapiens, HCC827, 72 h); 6 µM in the data set on NCI-H1975 (Homo sapiens, NCI-H1975, 72 h). Further, the “water solubility compared to IC23” value in data set [1] (result in words) is recorded as “did not show a significant increase”. In data set [1] (water), this compound displayed a solubility of 100 µg/mL.
For the compound `Clc1c(Cl)[n+](Cc2ccccc2)cn1CCc1cccc2ccccc12` [Compound 19, 3-benzyl-4,5-dichloro-1-(2-(naphthalen-1-yl)ethyl)-imidazolium bromide], the IC50 in the data set on NCI-H460 (Homo sapiens, NCI-H460, 72 h) is 12 µM; in the data set with HCC827 (Homo sapiens, HCC827, 72 h), greater than 30 µM; with NCI-H1975 (Homo sapiens, NCI-H1975, 72 h) it was 14 µM.
For `Clc1ncn(CCc2ccc3ccccc3c2)c1Cl` [Compound 20, 4,5-dichloro-1-(2-(naphthalen-2-yl)ethyl)-imidazole], in that order: greater than 30 µM, greater than 30 µM and greater than 30 µM.
Take `Clc1c(Cl)[n+](CCc2ccc3ccccc3c2)cn1CCc1ccc2ccccc2c1` [Compound 21, 4,5-Dichloro-1,3-bis(2-(naphthalen-2-yl)ethyl)-imidazolium bromide]: the IC50 in the data set with NCI-H460 (Homo sapiens, NCI-H460, 72 h) amounted to 8 µM; in the data set with HCC827 (Homo sapiens, HCC827, 72 h) it was 8 µM; with NCI-H1975 (Homo sapiens, NCI-H1975, 72 h) it was 8 µM.
Consider `Clc1c(Cl)[n+](Cc2ccc3ccccc3c2)cn1CCc1ccc2ccccc2c1` [Compound 22, 4,5-dichloro-1-(2-(naphthalen-2-yl)ethyl)-3-(naphthalen-2-ylmethyl)-imidazolium bromide], for which the IC50 is 4 µM in the data set with NCI-H460 (Homo sapiens, NCI-H460, 72 h); 9 µM in the data set with HCC827 (Homo sapiens, HCC827, 72 h); 7 µM with NCI-H1975 (Homo sapiens, NCI-H1975, 72 h).
Regarding `Clc1c(Cl)[n+](Cc2ccc3ccccc3n2)cn1Cc1ccc2ccccc2c1.[Br-]` [Compound 23, 4,5-dichloro-1-(naphthalen-2-ylmethyl)-3-(quinolin-2-ylmethyl)imidazolium bromide], the IC50 was 10 µM in the data set with NCI-H460 (Homo sapiens, NCI-H460, 72 h); 9 µM with HCC827 (Homo sapiens, HCC827, 72 h); 5 µM in the data set with NCI-H1975 (Homo sapiens, NCI-H1975, 72 h). Moreover, in data set [1] (relative to IC23), the “increase in aqueous solubility from IC23” value is no less than 10 fold. In data set [1] (water), this compound showed a solubility of 900 µg/mL.
Consider `N.N.[Cl][Pt][Cl]` [cisplatin, reference compound], for which, in the data set on NCI-H460 cell line, the “stage of apoptosis (Annexin V / PI)” value is listed as “early-stage apoptosis”. Also, the IC50 in the data set on NCI-H460 (NCI-H460, 72 h exposure, MTT) was determined as 3 µM; with HCC827 (HCC827, 72 h exposure, MTT), 4 µM; in the data set with NCI-H1975 (NCI-H1975, 72 h exposure, MTT), 10 µM. Further, the “PARP-1 cleavage and amount of procaspase-3” value in data set [3] is “both PARP-1 cleavage and a reduced amount of procaspase-3”.
